# Laboratory results as given in ChEMBL document CHEMBL1255417, “Correlation between in vitro activity of posaconazole and in vivo efficacy against Rhizopus oryzae infection in mice” (Antimicrob Agents Chemother, 2010).
# Activity calls are given as the source filed them. No cut-off for these calls is given here.
# Legend:
# Rhizopus arrhizus [1] = experiment: Antifungal activity against drug-susceptible Rhizopus oryzae UTHSC 06-2374 after 24 to 48 hrs; format: functional
# Method in brief: (§1)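 Minimum fungicidal concentration taken from the broth microdilution plates. From each well with complete inhibition (optically clear), 20 ul is plated on potato dextrose agar. Plates are incubated at 35°C for 24 to 48 h. The MFC is the lowest drug concentration giving no growth.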
# Rhizopus arrhizus [2] = experiment: Antifungal activity against drug-susceptible Rhizopus oryzae UTHSC 412-546 after 24 to 48 hrs; format: functional
# Rhizopus arrhizus [3] = experiment: Antifungal activity against drug-susceptible Rhizopus oryzae UTHSC 06-4035 at 5 ug by disk diffusion assay; format: functional; conditions: read-out: DIZ
# Method in brief: (§2)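 Neo-Sensitabs tablet diffusion on Mueller-Hinton agar, run per the mould guidelines. Tablets are 9 mm in diameter and carry 5 ug posaconazole. The read-out is the inhibition zone diameter in mm.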
# Rhizopus arrhizus [4] = experiment: Antifungal activity against drug-susceptible Rhizopus oryzae UTHSC 06-4133 by broth microdilution method; format: functional
# Method in brief: (§3)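 Posaconazole MIC in ug/ml, determined by broth microdilution following the CLSI guidelines for moulds (M38-A2).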
# Rhizopus arrhizus [5] = experiment: Antifungal activity against drug-intermediate Rhizopus oryzae UTHSC 07-365 infected in OF1 mouse assessed as reduction in kidney fungal load at 10-30 mg/kg, po bid treated 24 hrs after fungal infection; format: functional, organism-based
# Method in brief: (§4)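 Tissue burden in immunosuppressed male OF1 mice, using cyclophosphamide 200 mg/kg i.p. plus 5-fluorouracil 150 mg/kg i.v. on day −1. Mice received 2 × 10^4 CFU i.v. by tail vein, then oral gavage at 10, 20 or 30 mg/kg BID from 24 h post-challenge, with ceftazidime cover; untreated controls. Groups of 10 were killed on day 4. Kidneys and brains were homogenized in 2 ml saline, serially diluted 10-fold, plated on PDA and counted after 24 h at 35°C.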
# Rhizopus arrhizus [6] = experiment: Antifungal activity against drug-susceptible Rhizopus oryzae UTHSC 06-89 infected in OF1 mouse assessed as reduction in kidney fungal load at 10-30 mg/kg, po bid; format: functional, organism-based
# Rhizopus arrhizus [7] = experiment: Antifungal activity against drug-intermediate Rhizopus oryzae UTHSC 05-3032 at 5 ug by disk diffusion assay; format: functional; conditions: read-out: DIZ
# Method in brief: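 Neo-Sensitabs tablet diffusion on Mueller-Hinton agar, following the guidelines for molds. Tablets were 9 mm in diameter and held 5 µg of drug. The read-out was inhibition zone diameter in mm.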
# Rhizopus arrhizus [8] = experiment: Antifungal activity against drug-susceptible Rhizopus oryzae UTHSC 06-89 at 5 ug by disk diffusion assay; format: functional; conditions: read-out: DIZ
# Rhizopus arrhizus [9] = experiment: Antifungal activity against drug-susceptible Rhizopus oryzae UTHSC 04-2159 after 24 to 48 hrs; format: functional
# Method in brief: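 Minimum fungicidal concentration: 20 µl from each microdilution well showing complete inhibition (optically clear) plated on potato dextrose agar, incubated 35°C for 24 to 48 h; MFC taken as lowest drug concentration giving no growth.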
# Rhizopus arrhizus [10] = experiment: Antifungal activity against drug-susceptible Rhizopus oryzae UTHSC 02-2882 infected in OF1 mouse assessed as reduction in brain fungal load at 10-30 mg/kg, po bid treated 24 hrs after fungal infection; format: functional, organism-based; method in brief: as §4
# Rhizopus arrhizus [11] = experiment: Antifungal activity against drug-intermediate Rhizopus oryzae UTHSC 03-285 by broth microdilution method; format: functional
# Method in brief: (§5)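 Broth microdilution MIC in µg/ml, run per the CLSI (formerly NCCLS) guideline for filamentous fungi, M38-A2.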
# Rhizopus arrhizus [12] = experiment: Antifungal activity against drug-susceptible Rhizopus oryzae UTHSC 06-3913 after 24 to 48 hrs; format: functional; method in brief: as §1
# Rhizopus arrhizus [13] = experiment: Antifungal activity against drug-susceptible Rhizopus oryzae UTHSC 06-434 at 5 ug by disk diffusion assay; format: functional; conditions: read-out: DIZ; method in brief: as §2
# Rhizopus arrhizus [14] = experiment: Antifungal activity against drug-susceptible Rhizopus oryzae UTHSC 06-2457 at 5 ug by disk diffusion assay; format: functional; conditions: read-out: DIZ; method in brief: as §2
# Rhizopus arrhizus [15] = experiment: Antifungal activity against drug-susceptible Rhizopus oryzae UTHSC 03-51 infected in OF1 mouse assessed as increase in mouse survival at 20-30 mg/kg, po bid treated 24 hrs after fungal infection; format: functional, organism-based
# Method in brief: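 Male OF1 mice (30 g) immunosuppressed 1 day before infection with cyclophosphamide 200 mg/kg i.p. plus 5-fluorouracil 150 mg/kg i.v.; challenged i.v. via tail vein with 2 × 10^4 CFU; oral gavage twice daily for 7 days from 24 h post-challenge; ceftazidime 5 mg/day s.c. days 1–7; untreated controls; 10 mice/group; survival checked daily to day 20.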
# Rhizopus arrhizus [16] = experiment: Antifungal activity against drug-susceptible Rhizopus oryzae UTHSC 03-112 by broth microdilution method; format: functional; method in brief: as §5
# Rhizopus arrhizus [17] = experiment: Antifungal activity against drug-susceptible Rhizopus oryzae UTHSC 05-3111 at 5 ug by disk diffusion assay; format: functional; conditions: read-out: DIZ; method in brief: as §2
# Rhizopus arrhizus [18] = experiment: Antifungal activity against drug-susceptible Rhizopus oryzae UTHSC 412-546 by broth microdilution method; format: functional
# Rhizopus arrhizus [19] = experiment: Antifungal activity against drug-susceptible Rhizopus oryzae UTHSC 06-3913 at 5 ug by disk diffusion assay; format: functional; conditions: read-out: DIZ; method in brief: as §2
# Rhizopus arrhizus [20] = experiment: Antifungal activity against drug-susceptible Rhizopus oryzae UTHSC 05-3111 by broth microdilution method; format: functional; method in brief: as §3
# Rhizopus arrhizus [21] = experiment: Antifungal activity against drug-susceptible Rhizopus oryzae UTHSC 04-1613 at 5 ug by disk diffusion assay; format: functional; conditions: read-out: DIZ
# Method in brief: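 Neo-Sensitabs tablet diffusion on Mueller-Hinton agar, following guidelines for molds; 9 mm tablets containing 5 µg posaconazole; inhibition zone diameter measured in mm; zone breakpoints applied at 24 h.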
# Rhizopus arrhizus [22] = experiment: Antifungal activity against drug-intermediate Rhizopus oryzae UTHSC 07-365 infected in OF1 mouse assessed as increase in mouse survival at 20-30 mg/kg, po bid treated 24 hrs after fungal infection; format: functional, organism-based
# Method in brief: (§6)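 Survival model in male OF1 mice, 30 g. Mice were immunosuppressed 1 day before infection with cyclophosphamide 200 mg/kg i.p. plus 5-fluorouracil 150 mg/kg i.v., then infected i.v. via lateral tail vein with 2 × 10^4 CFU in 0.2 ml saline. Oral gavage at 10, 20 or 30 mg/kg BID began 24 h post-challenge for 7 days. Ceftazidime 5 mg/day s.c. was given days 1–7. Groups of 10 were checked daily for 20 days; untreated controls.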
# Rhizopus arrhizus [23] = experiment: Antifungal activity against drug-susceptible Rhizopus oryzae UTHSC 06-4152 after 24 to 48 hrs; format: functional; method in brief: as §1
# Rhizopus arrhizus [24] = experiment: Antifungal activity against drug-susceptible Rhizopus oryzae UTHSC 03-299 after 24 to 48 hrs; format: functional
# Rhizopus arrhizus [25] = experiment: Antifungal activity against drug-intermediate Rhizopus oryzae UTHSC 05-114 by broth microdilution method; format: functional; method in brief: as §5
# Rhizopus arrhizus [26] = experiment: Antifungal activity against drug-susceptible Rhizopus oryzae UTHSC 06-4336 after 24 to 48 hrs; format: functional; method in brief: as §1
# Rhizopus arrhizus [27] = experiment: Antifungal activity against drug-susceptible Rhizopus oryzae UTHSC 04-278 by broth microdilution method; format: functional
# Method in brief: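 CLSI broth microdilution for filamentous fungi (M38-A2); MIC recorded in µg/ml against clinical isolates; breakpoints applied at 24 h.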
# Rhizopus arrhizus [28] = experiment: Antifungal activity against drug-intermediate Rhizopus oryzae UTHSC 07-365 after 24 to 48 hrs; format: functional
# Rhizopus arrhizus [29] = experiment: Antifungal activity against drug-susceptible Rhizopus oryzae UTHSC 03-112 after 24 to 48 hrs; format: functional
# Rhizopus arrhizus [30] = experiment: Antifungal activity against drug-susceptible Rhizopus oryzae UTHSC 06-89 after 24 to 48 hrs; format: functional
# Rhizopus arrhizus [31] = experiment: Antifungal activity against drug-intermediate Rhizopus oryzae UTHSC 04-3109 infected in OF1 mouse assessed as increase in mouse survival at 20-30 mg/kg, po bid treated 24 hrs after fungal infection; format: functional, organism-based; method in brief: as §6
structure (smiles),measurement,setting,value
CC[C@@H]([C@H](C)O)n1ncn(-c2ccc(N3CCN(c4ccc(OC[C@@H]5CO[C@@](Cn6cncn6)(c6ccc(F)cc6F)C5)cc4)CC3)cc2)c1=O [POSACONAZOLE],MFC,Rhizopus arrhizus [1],1 mg/L
same,MFC,Rhizopus arrhizus [2],8 mg/L
same,zone of inhibition at 5 µg/disc,Rhizopus arrhizus [3],17 mm
same,MIC,Rhizopus arrhizus [4],0.5 mg/L
same,Activity,Rhizopus arrhizus [5],Active
same,Activity,Rhizopus arrhizus [6],Active
same,zone of inhibition at 5 µg/disc,Rhizopus arrhizus [7],14 mm
same,zone of inhibition at 5 µg/disc,Rhizopus arrhizus [8],23 mm
same,MFC,Rhizopus arrhizus [9],1 mg/L
same,Activity,Rhizopus arrhizus [10],Active
same,MIC,Rhizopus arrhizus [11],2 mg/L
same,MFC,Rhizopus arrhizus [12],4 mg/L
same,zone of inhibition at 5 µg/disc,Rhizopus arrhizus [13],15 mm
same,zone of inhibition at 5 µg/disc,Rhizopus arrhizus [14],14 mm
same,Activity,Rhizopus arrhizus [15],Active
same,MIC,Rhizopus arrhizus [16],0.5 mg/L
same,zone of inhibition at 5 µg/disc,Rhizopus arrhizus [17],20 mm
same,MIC,Rhizopus arrhizus [18],1 mg/L
same,zone of inhibition at 5 µg/disc,Rhizopus arrhizus [19],20 mm
same,MIC,Rhizopus arrhizus [20],0.25 mg/L
same,zone of inhibition at 5 µg/disc,Rhizopus arrhizus [21],22 mm
same,Activity,Rhizopus arrhizus [22],Active
same,MFC,Rhizopus arrhizus [23],1 mg/L
same,MFC,Rhizopus arrhizus [24],> 16 mg/L
same,MIC,Rhizopus arrhizus [25],2 mg/L
same,MFC,Rhizopus arrhizus [26],1 mg/L
same,MIC,Rhizopus arrhizus [27],1 mg/L
same,MFC,Rhizopus arrhizus [28],16 mg/L
same,MFC,Rhizopus arrhizus [29],1 mg/L
same,MFC,Rhizopus arrhizus [30],1 mg/L
same,Activity,Rhizopus arrhizus [31],Active
